From ChEMBL document CHEMBL4020797, “Design, synthesis and evaluation of antitumor acylated monoaminopyrroloquinazolines” (2017)

How the values were obtained:
MDA-MB-468 = assay: Antiproliferative activity against human MDA-MB-468 after 72 hrs by MTT assay; type: functional; settings: for GI50: MDA-MB-468, 72 h
How it was run: (§1)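 Triple-negative breast cancer cells were exposed to a range of compound concentrations for 72 h, and viable cells were then quantified spectrophotometrically with MTT reagent. GI50 (concentration giving 50% growth inhibition) was derived from dose-response curves by non-linear regression and reported as mean ± SD from at least two independent measurements. The highest concentration tested was 100 μM.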

MDA-MB-231 = assay: Antiproliferative activity against human MDA-MB-231 after 72 hrs by MTT assay; type: functional; settings: for GI50: MDA-MB-231, 72 h; how it was run: as §1

SMILES: CC(C)C(=O)Nc1ncc2c(ccc3[nH]ccc32)n1
- GI50 (MDA-MB-468): > 100 µM
- GI50 (MDA-MB-231): > 100 µM

SMILES: CC(=O)Nc1ncc2c(ccc3[nH]ccc32)n1
- GI50 (MDA-MB-468): > 100 µM
- GI50 (MDA-MB-231): > 100 µM

SMILES: O=C(Nc1ncc2c(ccc3[nH]ccc32)n1)c1ccc2ccccc2c1
- Activity (MDA-MB-468): Dose-dependent effect
- GI50 (MDA-MB-468): 0.088 µM
- Activity (MDA-MB-231): Dose-dependent effect
- GI50 (MDA-MB-231): 0.2 µM

SMILES: CCC(=O)Nc1ncc2c(ccc3[nH]ccc32)n1
- GI50 (MDA-MB-468): 28.3 µM
- GI50 (MDA-MB-231): 72.8 µM

SMILES: CCCC(=O)Nc1ncc2c(ccc3[nH]ccc32)n1
- GI50 (MDA-MB-468): 2.02 µM
- GI50 (MDA-MB-231): 3.46 µM

SMILES: CC(C)(C)C(=O)Nc1ncc2c(ccc3[nH]ccc32)n1
- GI50 (MDA-MB-468): > 100 µM
- GI50 (MDA-MB-231): > 100 µM
